Experimental data published in ChEMBL document CHEMBL1123757, “Selective thromboxane synthetase inhibitors and antihypertensive agents. New derivatives of 4-hydrazino-5H-pyridazino[4,5-b]indole, 4-hydrazinopyridazino[4,5-a]indole, and related compounds” (J Med Chem, 1987).

How the values were obtained:
[1] = system: Rattus norvegicus; assay: Antihypertensive activity in spontaneously hypertensive rats (SHR) measured by percentage fall in cardiac rhythm (CR) at 25 mg/kg administered intraperitoneally at 24 h;No significance; format: functional, organism-based; parameters: dose 25 mg/kg; settings: Heart
How it was run: (§1)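 Unanesthetized Okamoto-strain SHR, male and female, 8 weeks old, 300–350 g, systolic pressure ≥190 mmHg, heart rate 400–650 beats/min; five animals per dose. Given ip at 2.5 mL/kg, dissolved or suspended in normal saline or saline with 0.2% (carboxymethyl)cellulose and 1.0% Tween 80. Tail AP and CR recorded by mechanical transduction at set times; reported as percentage fall from control.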

[2] = system: Cavia porcellus; assay: Ex vivo inhibition of platelet aggregation induced by ADP-II at 50 mg/kg; No significance; format: functional, organism-based; parameters: dose 50 mg/kg
How it was run: (§2)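 Fasted male or female guinea pigs (250–300 g, five per group) dosed orally in normal saline or saline with 0.2% (carboxymethyl)cellulose/1.0% Tween 80; controls given vehicle. Under ether, cardiac blood collected into 3.8% citrate. PRP adjusted to […] and aggregation induced by ADP (second wave) or AA, read by absorbance aggregometry. PGE2 and TXB2 measured by RIA.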

[3] = system: Rattus norvegicus; assay: Percent increase in cardiac rhythm, directly measured on carotid (iv on the jugular vein) of spontaneously hypertensive rats at 1 mg/kg after 240 minutes;No significance; format: functional, organism-based; parameters: dose 1 mg/kg; settings: Heart
How it was run: (§3)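 Anesthetized (sodium pentobarbital, 70 mg/kg) male and female Okamoto SHR, 8 weeks old, 300–350 g. Given iv into the jugular vein in normal saline. Arterial pressure and cardiac rhythm are recorded directly from the carotid by polygraph at set times after dosing. Each is expressed as percent change from the pre-dose control value.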

[4] = system: Cavia porcellus; assay: Ex vivo inhibition of platelet aggregation induced by ADP-II at 30 mg/kg; No significance; format: functional, organism-based; parameters: dose 30 mg/kg; how it was run: as §2
[5] = system: Cavia porcellus; assay: Ex vivo inhibition of platelet aggregation induced by AA at 50 mg/kg; No significance; format: functional, organism-based; parameters: dose 50 mg/kg; how it was run: as §2
[6] = system: Rattus norvegicus; assay: Antihypertensive activity in spontaneously hypertensive rats (SHR) measured by percentage fall in cardiac rhythm (CR) at 25 mg/kg administered perorally at 24 h;No significance; format: functional, organism-based; parameters: dose 25 mg/kg; settings: Heart
How it was run: (§4)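 Conscious SHR (Okamoto strain), 8 weeks old, male and female, 300–350 g, systolic BP ≥190 mmHg, CR 400–650 beats/min. Given ip or po at 2.5 mL/kg in normal saline or saline with 0.2% (carboxymethyl)cellulose and 1.0% Tween 80. Tail AP and CR recorded by mechanical transduction at 1, 3, 5 and 24 h, five animals per dose. Effect expressed as % fall versus control.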

[7] = system: Rattus norvegicus; assay: Antihypertensive activity in spontaneously hypertensive rats (SHR) measured by percentage fall in cardiac rhythm (CR) at 1 mg/kg administered intraperitoneally at 5 h;No significance; format: functional, organism-based; parameters: dose 1 mg/kg; settings: Heart; how it was run: as §1
[8] = system: Rattus norvegicus; assay: Percent increase in cardiac rhythm, directly measured on carotid (iv on the jugular vein) of spontaneously hypertensive rats at 1 mg/kg after 120 minutes;No significance; format: functional, organism-based; parameters: dose 1 mg/kg; settings: Heart; how it was run: as §3
[9] = system: Cavia porcellus; assay: Ex vivo inhibition of platelet aggregation induced by AA at 30 mg/kg; No significance; format: functional, organism-based; parameters: dose 30 mg/kg; how it was run: as §2
[10] = system: Rattus norvegicus; assay: Percent increase in cardiac rhythm, directly measured on carotid (iv on the jugular vein) of spontaneously hypertensive rats at 1 mg/kg after 180 minutes;No significance; format: functional, organism-based; parameters: dose 1 mg/kg; settings: Heart; how it was run: as §3
[11] = target: T1, Thromboxane-A synthase (Homo sapiens) (UniProt P24557); assay: Effect on thromboxane synthetase activity on in vitro platelet aggregation induced by AA at 10e -5 M expressed as percent […] in TXB2; format: functional
T1 sequence (whole entry): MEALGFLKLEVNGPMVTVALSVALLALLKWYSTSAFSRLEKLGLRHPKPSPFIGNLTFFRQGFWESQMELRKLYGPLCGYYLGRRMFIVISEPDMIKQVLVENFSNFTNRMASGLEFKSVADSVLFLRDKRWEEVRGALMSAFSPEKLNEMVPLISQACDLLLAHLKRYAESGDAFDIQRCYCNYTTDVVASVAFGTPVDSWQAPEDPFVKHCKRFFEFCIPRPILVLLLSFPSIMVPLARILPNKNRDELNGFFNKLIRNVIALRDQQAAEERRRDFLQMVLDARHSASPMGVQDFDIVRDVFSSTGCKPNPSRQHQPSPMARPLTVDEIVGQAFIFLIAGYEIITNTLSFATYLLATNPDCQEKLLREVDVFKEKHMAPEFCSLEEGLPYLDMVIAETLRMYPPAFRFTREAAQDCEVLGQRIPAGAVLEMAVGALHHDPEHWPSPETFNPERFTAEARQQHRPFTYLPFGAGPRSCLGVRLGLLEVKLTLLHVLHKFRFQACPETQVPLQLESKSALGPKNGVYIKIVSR
How it was run: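 Human citrated PRP adjusted to 200 000 […], compound at 10^-5 M final in saline/10% ethylene glycol, incubated at 37 °C. Aggregation induced with arachidonic acid 0.6 mM and read by Born absorbance aggregometry. PGE2 and TXB2 in the aggregated samples measured by radioimmunoassay. n = 5.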

[12] = system: Rattus norvegicus; assay: Antihypertensive activity in spontaneously hypertensive rats (SHR) measured by percentage fall in cardiac rhythm (CR) at 1 mg/kg administered intraperitoneally at 24 h;No significance; format: functional, organism-based; parameters: dose 1 mg/kg; settings: Heart; how it was run: as §1
[13] = system: Rattus norvegicus; assay: Antihypertensive activity in spontaneously hypertensive rats (SHR) measured by percentage fall in arterial pressure (AP) at 1 mg/kg administered intraperitoneally at 24 h;No significance; format: functional, organism-based; parameters: dose 1 mg/kg; settings: Artery; how it was run: as §1
[14] = system: Rattus norvegicus; assay: Percent increase in cardiac rhythm, directly measured on carotid (iv on the jugular vein) of spontaneously hypertensive rats at 1 mg/kg after 75 minutes;No significance; format: functional, organism-based; parameters: dose 1 mg/kg; settings: Heart; how it was run: as §3
[15] = system: Rattus norvegicus; assay: Antihypertensive activity in spontaneously hypertensive rats (SHR) measured by percentage fall in cardiac rhythm (CR) at 25 mg/kg administered perorally at 1 h;No significance; format: functional, organism-based; parameters: dose 25 mg/kg; settings: Heart; how it was run: as §4
[16] = system: Rattus norvegicus; assay: Percent increase in cardiac rhythm, directly measured on carotid (iv on the jugular vein) of spontaneously hypertensive rats at 1 mg/kg after 5 minutes;No significance; format: functional, organism-based; parameters: dose 1 mg/kg; settings: Heart; how it was run: as §3
[17] = system: Rattus norvegicus; assay: Antihypertensive activity in spontaneously hypertensive rats (SHR) measured by percentage fall in arterial pressure (AP) at 1 mg/kg administered intraperitoneally at 5 h;No significance significance; format: functional, organism-based; parameters: dose 1 mg/kg; settings: Artery; how it was run: as §1

Which “Decrease in CR” value [1] does the source give for `COc1ccc2[nH]c3c(NN)nncc3c2c1` here?
Its value is “No significant values”.

What about the inhibition [2] of the same compound?
Its inhibition is “No significant values”.

What about the Increase [3] of the same compound?
Its Increase is “No significant values”.

And the inhibition [4]?
The inhibition was “No significant values”.

And the inhibition [5]?
Its inhibition is “No significant values”.

What about the “Decrease in CR” value [6] of the same compound?
Its value is “No significant values”.

What about the “Decrease in CR” value [7] of the same compound?
Its value is “No significant values”.

And the Increase [8]?
The Increase was “No significant values”.

And the inhibition [9]?
The inhibition was “No significant values”.

And the Increase [10]?
Its Increase is “No significant values”.

And the inhibition [11]?
Its inhibition is 40%.

And the “Decrease in AP” value [12]?
Its value is “No significant values”.

And the “Decrease in AP” value [13]?
The value was “No significant values”.

And the Increase [14]?
Its Increase is “No significant values”.

And the “Decrease in CR” value [15]?
The value was “No significant values”.

What about the Increase [16] of the same compound?
Its Increase is “No significant values”.

What about the “Decrease in AP” value [17] of the same compound?
The value was “No significant values”.
